The values that follow come from ChEMBL document CHEMBL2169737, “Catechol pyrazolinones as trypanocidals: fragment-based design, synthesis, and pharmacological evaluation of nanomolar inhibitors of trypanosomal phosphodiesterase B1” (J Med Chem, 2012).

Structures are written as SMILES. Calls of active or inactive are those of the source. No cut-off for these calls is given here.

Data set [1] addresses T1, Class 1 phosphodiesterase PDEB1 (Trypanosoma brucei, UniProt Q8WQX9).
T1 sequence (Q8WQX9 whole entry): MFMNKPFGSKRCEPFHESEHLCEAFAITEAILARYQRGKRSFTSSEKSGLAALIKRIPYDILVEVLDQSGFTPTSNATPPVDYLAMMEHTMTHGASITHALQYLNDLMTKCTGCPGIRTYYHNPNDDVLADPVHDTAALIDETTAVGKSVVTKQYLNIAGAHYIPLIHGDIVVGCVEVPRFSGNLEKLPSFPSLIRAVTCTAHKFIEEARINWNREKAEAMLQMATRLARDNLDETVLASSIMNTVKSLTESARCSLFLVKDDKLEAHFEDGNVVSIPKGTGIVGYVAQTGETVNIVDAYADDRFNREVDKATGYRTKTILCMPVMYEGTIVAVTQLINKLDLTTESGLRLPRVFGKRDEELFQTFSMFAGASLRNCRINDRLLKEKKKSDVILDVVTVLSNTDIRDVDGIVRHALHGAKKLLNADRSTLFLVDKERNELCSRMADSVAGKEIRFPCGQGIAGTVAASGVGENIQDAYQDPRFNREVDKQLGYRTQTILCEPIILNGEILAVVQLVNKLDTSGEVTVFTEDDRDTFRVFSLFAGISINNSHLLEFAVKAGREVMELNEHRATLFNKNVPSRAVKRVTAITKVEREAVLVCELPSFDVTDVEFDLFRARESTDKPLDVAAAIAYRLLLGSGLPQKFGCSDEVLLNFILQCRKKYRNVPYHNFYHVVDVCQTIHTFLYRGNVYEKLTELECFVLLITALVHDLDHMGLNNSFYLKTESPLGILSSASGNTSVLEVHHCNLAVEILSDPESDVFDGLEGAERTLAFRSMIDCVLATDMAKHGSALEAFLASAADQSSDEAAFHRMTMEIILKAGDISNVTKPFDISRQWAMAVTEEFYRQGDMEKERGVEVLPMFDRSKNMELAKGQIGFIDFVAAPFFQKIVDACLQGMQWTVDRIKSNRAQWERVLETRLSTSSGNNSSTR
In words: Inhibition of Trypanosoma brucei recombinant TbrPDEB1 expressed in Sf21 insect cells assessed as reduction of [3H]-cAMP hydrolysis by scintillation proximity assay. The gist of the method: (§1)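 Full-length PDEs used as supernatants of sonicated overexpressing cells: Sf21 for TbrPDEB1 and hPDE4A1/4B1/4C1/4D3, yeast for TbrPDEB2. Inhibition of ³H-cAMP hydrolysis measured by scintillation proximity assay with 0.5 μM cAMP substrate, in at least duplicates. Enzyme adjusted for <20% substrate consumption; blanks used denatured protein. IC50 obtained by nonlinear regression of dose-response curves.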
For orientation: SPA uses beads or plates that emit light when radiolabelled molecules are held near them.

The nature of data set [2]: Cytotoxicity against human MRC5 cells after 72 hrs by resazurin assay. The class given is cell-based. (Resazurin is reduced to fluorescent resorufin, in cell work by metabolically active cells.)
Data set [3] deals with Trypanosoma brucei brucei. In words: microbe, parasite or virus in culture. To be noted: Squib-427, 72 h.
Data set [4] concerns Trypanosoma brucei brucei. In words: Antitrypanosomal activity against Trypanosoma brucei brucei. Format: functional, organism-based. The gist of the method: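 Bloodstream trypomastigotes (T. b. brucei Squib-427, suramin-sensitive, or T. b. rhodesiense STIB-900) grown at 37 °C, 5% CO2 in Hirumi-9 with 10% FCS. 1.5×10^4 parasites/well added to 2- or 4-fold serially diluted compounds (DMSO stock, water intermediate dilution, final DMSO <1%). After 72 h, resazurin added for 24 h at 37 °C. Fluorescence read at ex 530/em 590 nm.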

The test system of data set [5] is Trypanosoma brucei brucei. In words: Induction of morphological changes in wild type blood form of Trypanosoma brucei brucei assessed as multiple nuclei and kinetoplasts formation after 12 hrs by microscopic analysis. The class given is functional, organism-based. The gist of the method: (§2)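 Bloodstream T. b. brucei trypomastigotes at 1x10^6/mL incubated 12 h with 1, 5 or 10 μM compound or vehicle. Cells washed in saline, spread on slides, fixed 15 min in 2% formaldehyde, stained 30 min with Syto-9 (250 nM) and Nile Red. More than 300 cells per sample scored manually by microscopy as 1N1K, 1N2K, 2N1K or >2N2K.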

In data set [6] the test system is Trypanosoma brucei brucei. In words: Antitrypanosomal activity against wild type blood form of Trypanosoma brucei brucei assessed as parasite lysis at 10 uM after 48 hrs. The class given is functional, organism-based.
The subject of data set [7] is Trypanosoma brucei brucei. In words: Induction of morphological changes in wild type blood form of Trypanosoma brucei brucei assessed as multiple nuclei and kinetoplasts formation at 10 uM after 12 hrs by microscopic analysis. Format: functional, organism-based. The essentials: as §2
The subject of data set [8] is Trypanosoma brucei. In words: Increase in intracellular cAMP level in Trypanosoma brucei 427 expressing cAMP-FRET sensor by FRET assay. Format: functional, organism-based. The essentials: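 Procyclic T. brucei 427 stably expressing an EPAC1-based cAMP FRET sensor (EP procyclin locus, neomycin selection), grown in SDM79 with 5% FCS. Log-phase cells washed in HBSS and used at 5-6 x 10^7/mL. Drug dilutions in DMSO (1 µL/well) mixed with HBSS, then cell suspension added at 27 °C.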
On the technique in general: Cyclic AMP is a second messenger, typically raised through Gs and lowered through Gi signalling.

Data set [9] deals with Trypanosoma brucei rhodesiense. In words: Antitrypanosomal activity against trypomastigotes of Trypanosoma brucei rhodesiense STIB-900 after 72 hrs by fluorescence assay. To be noted: STIB-900, 72 h.
Data set [10] concerns Trypanosoma cruzi. In words: Antitrypanosomal activity against trypomastigotes of Trypanosoma cruzi after 72 hrs by fluorescence assay.
Data set [11] is described as follows: Inhibition of Trypanosoma brucei recombinant TbrPDEB2 expressed in yeast assessed as reduction of [3H]-cAMP hydrolysis by scintillation proximity assay. The essentials: as §1

Regarding `COc1ccc(C2=NN(C(C)C)C(=O)C2(C)C)cc1Cl`, the IC50 in [1] was more than 10 µM.

With `COc1ccc(C2=NN(C(C)C)C(=O)C2(C)C)cc1OCCCCOc1ccc(C#N)cc1`, the IC50 in data set [1] came out at 5 µM.

On to `COc1ccc(C2=NN(C3CCCCCC3)C(=O)C2(C)C)cc1OCc1cc(C)on1`, for which the IC50 in data set [1] was 0.63 µM.

In the case of `COc1ccc(C2=NN(C3CCCCCC3)C(=O)C2(C)C)cc1Br`, the IC50 in [1] amounted to 2.5 µM.

For `COc1ccc(C2=NN(C(C)C)C(=O)C2(C)C)cc1OCc1ccccc1`, the IC50 in data set [1] came out at 1 µM.

`COc1ccc(COc2cc(C3=NN(C4CCCCCC4)C(=O)C3(C)C)ccc2OC)cc1` returned a CC50 at 72 h in data set [2] of more than 64 µM. The IC50 in [1] came to 0.79 µM; in data set [3], 10 µM.

Turning to `COc1ccc(C2=NN(C(C)C)C(=O)C2(C)C)cc1OCc1cccc2ccccc12`, the IC50 in data set [1] worked out at 0.79 µM.

On to `COc1ccc(C2=NN(C(C)C)C(=O)C2(C)C)cc1OCc1ccc(C#N)cc1`, for which, in data set [1], the IC50 amounted to 2 µM.

With `COc1ccc(C2CNC(=O)C2)cc1OC1CCCC1` (stereo not given) [ROLIPRAM], in data set [1], the IC50 is more than 100 µM.

Turning to `COc1ccc(C2=NN(C3CCCCCC3)C(=O)C2(C)C)cc1OCCCCOc1ccc(C#N)cc1`, in data set [1], the IC50 was 0.16 µM.

Consider `COc1ccc(C2=NN(C3CCCCCC3)C(=O)C2(C)C)cc1OC1CCCC1`, for which the IC50 in data set [1] came out at 0.41 µM.

Turning to `COc1ccc(C2=NNC(=O)C2(C)C)cc1OC1CCCC1`, the IC50 in data set [1] was 12 µM.

Turning to `COc1ccc(CCOc2cc(C3=NN(C(C)C)C(=O)C3(C)C)ccc2OC)cc1`, the IC50 in [1] stood at 0.83 µM.

In the case of `COc1ccc(C2=NNC(=O)C2(C)C)cc1OCc1ccccc1`, the IC50 in data set [1] is 6.3 µM.

In [2], `COc1ccc(COc2cc(C3=NN(C(C)C)C(=O)C3(C)C)ccc2OC)cc1` yielded a CC50 at 72 h of more than 64 µM. Besides, the IC50 stood at 2 µM in data set [1] and 32 µM in [3].

For `COc1ccc(C2=NNC(=O)C2(C)C)cc1Cl`, in data set [1], the IC50 is more than 10 µM.

Take `COc1ccc(C2=NN(C(C)C)C(=O)C2(C)C)cc1OCc1ccccn1`: the IC50 in [1] was 2.5 µM.

For the compound `COc1ccc(C2=NN(C3CCCCCC3)C(=O)C3CC=CCC23)cc1OCCCCOc1ccc(-c2nn[nH]n2)cc1` (stereo not given), the IC50 in [4] amounted to 0.08 µM.

Regarding `COc1ccc(C2=NN(C3CCCCCC3)C(=O)C2(C)C)cc1O`, the IC50 in [1] is more than 10 µM.

With `COc1ccc(C2=NN(C3CCCCCC3)C(=O)C2(C)C)cc1Cl`, the CC50 at 72 h in [2] came to 32 µM. The IC50 in data set [1] was 2 µM; in data set [3], 10 µM.

On to `COc1ccc(C2=NNC(=O)C2(C)C)cc1Br`, for which, in data set [2], the CC50 at 72 h is more than 64 µM. Further, the values for the IC50 in data set [1] and in [3] were more than 10 µM and more than 64 µM, respectively.

Regarding `COc1ccc(C2=NN(C)C(=O)C2(C)C)cc1OCc1ccccc1`, in data set [1], the IC50 was determined as 10 µM.

On to `COc1ccc(C2=NN(C3CCCCCC3)C(=O)C2(C)C)cc1OCc1ccccc1`, for which the CC50 at 72 h in data set [2] was more than 64 µM. Also, the IC50 is 0.5 µM in data set [1] and 6.3 µM in data set [3].

As for `COc1ccc(C2=NN(C3CCCCCC3)C(=O)C2(C)C)cc1OCc1ccccn1`, the IC50 in data set [1] was found to be 0.5 µM.

Turning to `COc1ccc(C2=NN(C(C)C)C(=O)C2(C)C)cc1Br`, in data set [1], the IC50 is more than 10 µM.

As to `COc1ccc(CCOc2cc(C3=NN(C4CCCCCC4)C(=O)C3(C)C)ccc2OC)cc1`, the IC50 in data set [1] worked out at 0.63 µM.

For `COc1ccc(C2=NN(C(C)C)C(=O)C2(C)C)cc1O`, the IC50 in [1] was more than 10 µM.

`COc1ccc(C2=NN(C(C)C)C(=O)C2(C)C)cc1OCc1cc(C)on1` came in with a half-maximal cytotoxic concentration (CC50) at 72 h in data set [2] of more than 64 µM. Also, the IC50 in [1] was found to be 5 µM; in data set [3] it was 33 µM.

For the compound `COc1ccc(C2=NN(C3CCCCCC3)C(=O)C2(C)C)cc1OCc1cccc2ccccc12`, the IC50 in data set [1] is 0.25 µM.

As for `COc1ccc(C2=NN(C3CCCCCC3)C(=O)C2(C)C)cc1OCCCCOc1ccc(-c2nn[nH]n2)cc1`, the Activity entry in data set [5] and in data set [8] was “Dose-dependent effect” throughout. In addition, in data set [6], the inhibition result is “Active”. Besides, in [7], the result was Active. The IC50 in [9] amounted to 0.06 µM; in data set [10], 7.6 µM; in data set [11], 0.072 µM; in [3], 0.52 µM.

Regarding `COc1ccc(C2=NN(C3CCCCCC3)C(=O)C2(C)C)cc1OCc1ccc(C#N)cc1`, the half-maximal inhibitory concentration (IC50) in data set [1] is 1 µM.

In general, IC50 refers to the midpoint of a concentration-inhibition curve. As a reminder, the CC50 is the concentration that lowers cell viability or growth by half.
